Legend:
Cytochrome P450 1A2 = target: T1, Cytochrome P450 1A2 (Homo sapiens, UniProt P05177); test: Activity of human CYP1A2 expressed in microsomes isolated from baculovirus infected insect cell assessed as enzyme-mediated 5-(4-((6-methoxy-1H-benzo[d]imidazol-2-yl)methoxy)benzyl)thiazolidine-2,4-dione formation at 20 uM after 2 hrs by radio-HPLC/LC-MS/MS analysis in presence of NADPH-generating system and NADPH-generating system/SAM; type: ADME
T1 sequence (P05177 whole entry): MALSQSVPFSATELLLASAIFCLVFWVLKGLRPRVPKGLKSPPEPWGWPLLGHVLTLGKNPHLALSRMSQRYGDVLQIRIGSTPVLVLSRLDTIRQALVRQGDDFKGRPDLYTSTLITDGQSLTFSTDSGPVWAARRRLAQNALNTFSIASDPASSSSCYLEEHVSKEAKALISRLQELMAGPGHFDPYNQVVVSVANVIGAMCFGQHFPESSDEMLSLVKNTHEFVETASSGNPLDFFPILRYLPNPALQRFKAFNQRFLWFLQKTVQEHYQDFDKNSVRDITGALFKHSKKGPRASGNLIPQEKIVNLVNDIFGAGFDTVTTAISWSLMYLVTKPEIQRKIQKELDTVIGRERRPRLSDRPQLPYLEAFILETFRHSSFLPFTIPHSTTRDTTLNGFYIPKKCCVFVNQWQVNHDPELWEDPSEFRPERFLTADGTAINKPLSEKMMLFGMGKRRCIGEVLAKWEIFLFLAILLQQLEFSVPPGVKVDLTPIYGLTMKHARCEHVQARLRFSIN
Summary of the method: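 Baculovirus/insect-cell microsomes expressing single human CYPs, 1 mg/ml protein, with 50 mM potassium phosphate (pH 7.4) or 100 mM Tris-HCl (pH 7.5). NADPH-generating system: 2 mM NADP⁺, 20 mM glucose 6-phosphate, 2 units/ml G6PDH, 10 mM MgCl₂. [¹⁴C]rivoglitazone at 20 μM, 2 h at 37°C with shaking. Control used insect-cell control supersomes. Stopped with acetonitrile; supernatant concentrated under nitrogen; metabolites analysed by radio-HPLC, LC-MS and LC-MS/MS.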

[1] = target: T2, UDP-glucuronosyltransferase 2B7 (Homo sapiens, UniProt P16662); test: Activity of human UGT2B7 expressed in microsomes isolated from baculovirus infected insect cell assessed as enzyme-mediated 3-(4-((6-methoxy-1-methyl-1H-benzo[d]imidazol-2-yl)methoxy)phenyl)-2-(methylsulfonyl)propanamide formation at 20 uM after 4 hrs by radio-HPLC/LC-MS/MS analysis in presence of NADPH-generating system/SAM; type: ADME
T2 sequence (P16662 whole entry): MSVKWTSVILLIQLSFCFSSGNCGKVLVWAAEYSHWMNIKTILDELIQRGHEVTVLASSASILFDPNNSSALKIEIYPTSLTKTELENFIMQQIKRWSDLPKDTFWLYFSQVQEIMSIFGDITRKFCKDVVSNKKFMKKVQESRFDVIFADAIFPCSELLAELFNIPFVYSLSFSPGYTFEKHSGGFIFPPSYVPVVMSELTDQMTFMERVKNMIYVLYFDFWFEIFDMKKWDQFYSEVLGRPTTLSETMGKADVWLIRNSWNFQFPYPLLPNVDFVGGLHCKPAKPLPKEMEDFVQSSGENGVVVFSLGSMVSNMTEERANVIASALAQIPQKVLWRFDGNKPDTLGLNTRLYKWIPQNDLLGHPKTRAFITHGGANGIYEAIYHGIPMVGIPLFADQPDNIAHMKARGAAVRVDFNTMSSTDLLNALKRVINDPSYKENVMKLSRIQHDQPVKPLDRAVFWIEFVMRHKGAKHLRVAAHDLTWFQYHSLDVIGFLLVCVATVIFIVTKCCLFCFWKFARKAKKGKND

Cytochrome P450 2C9 = Cytochrome P450 2C9 (Homo sapiens, UniProt P11712); test: Activity of human CYP2C9 expressed in microsomes isolated from baculovirus infected insect cell assessed as enzyme-mediated 2-amino-3-((1-carboxy-2-(4-((6-methoxy-1-methyl-1H-benzo[d]imidazol-2-yl)methoxy)phenyl)ethyl)disulfanyl)propanoic acid formation at 20 uM after 2 hrs by radio-HPLC/LC-MS/MS analysis; type: ADME
Chain of Cytochrome P450 2C9 (P11712 whole entry): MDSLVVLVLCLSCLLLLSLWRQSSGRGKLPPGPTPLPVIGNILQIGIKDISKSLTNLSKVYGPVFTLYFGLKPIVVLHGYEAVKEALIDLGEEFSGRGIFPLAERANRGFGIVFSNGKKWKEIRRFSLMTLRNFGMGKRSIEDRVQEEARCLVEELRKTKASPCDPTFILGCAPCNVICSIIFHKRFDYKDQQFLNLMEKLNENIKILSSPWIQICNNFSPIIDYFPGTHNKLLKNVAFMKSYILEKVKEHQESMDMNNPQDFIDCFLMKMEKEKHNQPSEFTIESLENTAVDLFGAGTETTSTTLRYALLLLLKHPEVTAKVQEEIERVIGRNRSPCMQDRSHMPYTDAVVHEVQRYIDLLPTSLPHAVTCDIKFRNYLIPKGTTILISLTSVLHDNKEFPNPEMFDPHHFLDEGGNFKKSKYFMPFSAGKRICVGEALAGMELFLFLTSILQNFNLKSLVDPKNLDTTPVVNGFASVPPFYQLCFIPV
Summary of the method: (§1)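 Baculovirus-insect-cell microsomes expressing the human CYP (1 mg/ml protein) were incubated with [14C]rivoglitazone (20 μM) in 50 mM potassium phosphate (pH 7.4) or 100 mM Tris-HCl (pH 7.5) with an NADPH-generating system (2 mM NADP+, 20 mM glucose 6-phosphate, 2 units/ml G6PDH, 10 mM MgCl2) for 2 h at 37°C. Insect-cell control supersomes served as the control. Reactions were stopped with acetonitrile, and the concentrated supernatants were analysed by radio-HPLC, LC-MS and LC-MS/MS.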

[2] = Drug metabolism in monkey hepatocytes assessed as formation of 2-hydroxy-3-(4-((6-methoxy-1-methyl-1H-benzo[d]imidazol-2-yl)methoxy)phenyl)propanamide at 30 uM after 3 hrs by radio-HPLC/LC-MS/MS analysis in presence of NADPH-generating system and NADPH-generating system/SAM; conditions: cynomolgus monkey
Cytochrome P450 3A5 = Cytochrome P450 3A5 (Homo sapiens, UniProt P20815); test: Activity of human CYP3A5 expressed in microsomes isolated from baculovirus infected insect cell assessed as enzyme-mediated 2-((4-((2,4-dioxothiazolidin-5-yl)methyl)phenoxy)methyl)-1-methyl-1H-benzo[d]imidazol-6-yl hydrogen sulfate formation at 20 uM after 2 hrs by radio-HPLC/LC-MS/MS analysis; type: ADME; summary of the method: as §1
Chain of Cytochrome P450 3A5 (P20815 whole entry): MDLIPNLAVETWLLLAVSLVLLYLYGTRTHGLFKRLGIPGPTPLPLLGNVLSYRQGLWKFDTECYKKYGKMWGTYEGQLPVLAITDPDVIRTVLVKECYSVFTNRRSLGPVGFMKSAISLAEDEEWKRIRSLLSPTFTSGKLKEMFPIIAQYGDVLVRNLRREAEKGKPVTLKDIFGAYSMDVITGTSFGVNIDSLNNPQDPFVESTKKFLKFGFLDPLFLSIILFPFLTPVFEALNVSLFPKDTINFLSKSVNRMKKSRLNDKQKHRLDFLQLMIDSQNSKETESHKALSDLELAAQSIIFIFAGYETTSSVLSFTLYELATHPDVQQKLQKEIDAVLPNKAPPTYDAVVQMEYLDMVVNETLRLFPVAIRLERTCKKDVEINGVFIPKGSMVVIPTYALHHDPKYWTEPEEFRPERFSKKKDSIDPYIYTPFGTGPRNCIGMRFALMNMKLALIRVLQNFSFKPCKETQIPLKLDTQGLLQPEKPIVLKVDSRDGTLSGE

[3] = target: T3, UDP-glucuronosyltransferase 1A1 (Homo sapiens, UniProt P22309); test: Activity of human UGT1A1 expressed in microsomes isolated from baculovirus infected insect cell assessed as enzyme-mediated (2S,3S,4S,5R,6R)-6-((1-carboxy-2-(4-((6-methoxy-1-methyl-1H-benzo[d]imidazol-2-yl)methoxy)phenyl)ethylthio)carbonylamino)-3,4,5-trihydroxytetrahydro-2H-pyran-2-carboxylic acid formation at 20 uM after 4 hrs by radio-HPLC/LC-MS/MS analysis in presence of UDPGA; type: ADME
T3 sequence (P22309 whole entry): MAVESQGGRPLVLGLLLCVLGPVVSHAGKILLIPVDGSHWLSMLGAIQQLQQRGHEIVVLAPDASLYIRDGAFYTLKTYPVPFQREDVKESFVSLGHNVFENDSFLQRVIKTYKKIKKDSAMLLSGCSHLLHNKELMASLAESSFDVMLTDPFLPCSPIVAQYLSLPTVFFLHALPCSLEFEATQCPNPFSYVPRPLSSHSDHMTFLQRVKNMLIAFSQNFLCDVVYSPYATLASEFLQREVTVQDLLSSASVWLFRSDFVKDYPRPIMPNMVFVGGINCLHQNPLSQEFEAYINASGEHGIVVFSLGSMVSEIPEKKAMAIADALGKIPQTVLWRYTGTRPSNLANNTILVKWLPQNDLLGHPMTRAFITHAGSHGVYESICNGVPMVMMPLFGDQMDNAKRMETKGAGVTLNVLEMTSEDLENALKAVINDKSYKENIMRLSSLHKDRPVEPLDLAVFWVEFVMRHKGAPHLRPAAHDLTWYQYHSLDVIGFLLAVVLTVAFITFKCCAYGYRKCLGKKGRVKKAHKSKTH
Summary of the method: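 Alamethicin (50 μg/mg protein, 15 min on ice) pretreated expressed human UGT microsomes (1 mg/ml protein) from baculovirus-infected insect cells. Incubation with [¹⁴C]rivoglitazone (20 μM) in 100 mM Tris-HCl (pH 7.5) with 10 mM MgCl₂, started by 5 mM UDPGA, 4 h at 37°C with shaking. UGT insect-cell control supersomes were run alongside. Acetonitrile stop, concentrated supernatant analysed by radio-HPLC, LC-MS and LC-MS/MS.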

[4] = Drug metabolism in cynomolgus monkey liver microsomes assessed as formation of 3-(4-((6-methoxy-1-methyl-1H-benzo[d]imidazol-2-yl)methoxy)phenyl)-2-(methylthio)propanamide at 20 uM after 2 hrs by radio-HPLC/LC-MS/MS analysis in presence of NADPH-generating system/SAM; type: ADME, Macaca fascicularis

Drug metabolism (Cytochrome P450 1A2): metabolite_detected
Drug metabolism [1]: metabolite_not_detected
Drug metabolism (Cytochrome P450 2C9): metabolite_not_detected
Drug metabolism [2]: metabolite_not_detected
Drug metabolism (Cytochrome P450 3A5): metabolite_not_detected
Drug metabolism [3]: metabolite_not_detected
Drug metabolism [4]: metabolite_detected
SMILES: COc1ccc2nc(COc3ccc(C[14CH]4SC(=O)NC4=O)cc3)n(C)c2c1.Cl (racemic)
